# Measurements as given in publication PMC6868502 (Journal of natural products, 2018).
# Where two headings read alike, the source gives them in different places.
# Key:
# [1] = test system: GM18407 fibroblast cell line (NPC1 R404Q, M1142T); settings: GM18407 cells; cited from earlier work
# [2] = test system: NPC1 protein in GM18453 fibroblasts; assay: NPC1 protein expression, Western blot after peptide:N-glycosidase F treatment; format: cell-based, human; settings: 48 hours
# In short: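 NPC1-mutant GM18453 fibroblasts exposed for 48 h at 37°C, 5% CO2 to test compound (50 nM), SAHA (5 μM) or 0.1% v/v DMSO, then lysed in RIPA with protease inhibitors. Lysate (25 μg) digested with PNGase F (1000 U) in SDS, DTT and Tris-HCl pH 8, overnight (~18 h) at 37°C. Immunoblot with rabbit anti-NPC1, ECL on film. Densitometry normalised to actin, relative to DMSO; four independent experiments; SD; t-test.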
# [3] = test system: GM18407 fibroblast cell line (NPC1 R404Q, M1142T); assay: Filipin staining of cholesterol accumulation in GM18407 fibroblasts; format: cell-based, human; settings: GM18407 cells, even at high concentrations
# [4] = test system: GM18453 skin fibroblast cell line (I1061T mutation on both alleles of NPC1); settings: several NPC1 mutant cell lines, including GM18453; cited from earlier work
# [5] = test system: NPC1 protein in GM18453 fibroblasts; assay: NPC1 protein expression, Western blot after endoglycosidase H treatment; format: cell-based, human; settings: 48 hours; for levels of the 250 kDa NPC1 isoform: SAHA 5 μM or GEX1A 50 nM
# [6] = test system: GM18453 skin fibroblast cell line (I1061T mutation on both alleles of NPC1); assay: Filipin staining of unesterified cholesterol in NPC1 mutant fibroblasts; format: cell-based, human; settings: GM18453 cells; for concentration at which the lowest filipin area/cell is achieved: dose range 1 nM to 5 μM; for concentration giving significant rescue of cholesterol accumulation (as low as): filipin fluorescence images
# Caco-2 cell line = assay: Caco-2 permeability; format: in vitro ADME
# histone acetylation = settings: cited from earlier work
# [7] = test system: low-density lipoprotein (LDL) receptor; settings: ref 5; cited from earlier work
# Aqueous solubility = format: physicochemical
# Pharmacokinetics in mice = format: in vivo; settings: mice dosed at 2 mg/kg
# Plasma protein binding = format: in vitro ADME
# [8] = Liver microsome stability; format: in vitro ADME
structure (smiles),measurement,setting,value
"O=C(CCCCCCC(=O)Nc1ccccc1)NO [SAHA, suberoylanilide hydroxamic acid, reference compound]",effect on lysosomal cholesterol accumulation,[1],no effect on lysosomal cholesterol accumulation
same,levels of the 250 kDa NPC1 isoform,"[2]; SAHA 5 μM, PNGase F experiment, vs DMSO",moderate increase
same,rescue of the disease phenotype (cholesterol accumulation),[3],neither SAHA nor compounds 1 – 4 were able to effectively rescue the disease phenotype
same,reversal of cholesterol accumulation in NPC1 mutant cell lines,[4],effective in reversing cholesterol accumulation
same,levels of the 250 kDa NPC1 isoform,[5]; vs DMSO,increases the expression of the larger (250 kDa) isoform
same,increase in the levels of total NPC1 protein,"[5]; SAHA 5 μM, Endo H, densitometry vs DMSO",approximately twofold
"CO[C@H]([C@@H](C)[C@H]1O[C@]1(C)C[C@H](C)/C=C/C=C(\C)[C@H]1O[C@@H](CC(=O)O)CC[C@@H]1C)[C@@H](C)O [Compound 1, GEX1A]",effects on cell and nuclei shape (cellular toxicity),[6]; 5 μM,detrimental effects on cell and nuclei shape
same,concentration at which the lowest filipin area/cell is achieved,[6]; 48 hours,50 nM
same,concentration giving significant rescue of cholesterol accumulation (as low as),[6]; 48 hours,50 nM
same,expression of the highly glycosylated 180 kDa NPC1 isoform,"[2]; GEX1A 50 nM, PNGase F experiment",clear increase
same,level of NPC1 protein expression including both the 250 and 120 kDa isoforms,"[2]; GEX1A 50 nM, PNGase F, vs DMSO",significant increase
same,permeability,Caco-2 cell line; Caco-2,reasonably permeable
same,efflux,Caco-2 cell line; Caco-2 cell line,no evidence of efflux
same,effect on histone acetylation,histone acetylation; ref 5,does not affect histone acetylation
same,effect on histone acetylation,histone acetylation; ref 32,no effect on histone acetylation
same,expression of the LDL receptor,[7],increased expression
same,aqueous solubility,Aqueous solubility,exceptional aqueous solubility
same,half-life,Pharmacokinetics in mice,long half-life
same,plasma protein binding profile,Plasma protein binding,excellent plasma protein binding profile
same,expression of the 180 kDa NPC1 species,"[5]; GEX1A 50 nM, vs DMSO",increases the expression of the 180 kDa species
same,levels of the 250 kDa NPC1 isoform,[5]; vs DMSO,did not cause a significant increase
same,stability in liver microsomes,[8],quite stable
"COC(=O)C[C@H]1CC[C@H](C)[C@@H](/C(C)=C/C=C/[C@@H](C)C[C@@]2(C)O[C@@H]2[C@H](C)[C@@H](OC)[C@@H](C)O)O1 [Compound 2, Methyl 2-((2R,5S,6S)-6-((S,2E,4E)-7-((2R,3R)-3-((2R,3R,4R)-4-hydroxy-3-methoxypentan-2-yl)-2-methyloxiran-2-yl)-6-methylhepta-2,4-dien-2-yl)-5-methyltetrahydro-2H-pyran-2-yl) acetate]",concentration at which the lowest filipin area/cell is achieved,[6]; 48 hours,50 nM
same,concentration giving significant rescue of cholesterol accumulation (as low as),[6]; 48 hours,50 nM
"COC(=O)C[C@H]1CC[C@H](C)[C@@H](/C(C)=C/C=C/[C@@H](C)C[C@@]2(C)O[C@@H]2[C@H](C)[C@@H](OC)[C@@H](C)OC(C)=O)O1 [Compound 3, Methyl 2-((2R,5S,6S)-6-((S,2E,4E)-7-((2R,3R)-3-((2R,3R,4R)-4-acetoxy-3-methoxypentan-2-yl)-2-methyloxiran-2-yl)-6-methylhepta-2,4-dien-2-yl)-5-methyltetrahydro-2H-pyran-2-yl) acetate]",concentration at which the lowest filipin area/cell is achieved,[6]; 48 hours,50 nM
same,concentration giving significant rescue of cholesterol accumulation (as low as),[6]; 48 hours,50 nM
"COC(=O)C[C@H]1CC[C@H](C)[C@@H](/C(C)=C/C=C/[C@@H](C)C[C@@]2(C)O[C@@H]2[C@H](C)[C@@H](OC)C(C)=O)O1 [Compound 4, Methyl 2-((2R,5S,6S)-6-((S,2E,4E)-7-((2R,3R)-3-((2S,3R)-3-methoxy-4-oxopentan-2-yl)-2-methyloxiran-2-yl)-6-methylhepta-2,4-dien-2-yl)-5-methyltetrahydro-2H-pyran-2-yl)acetate]",cholesterol clearance compared to vehicle treatment,"[6]; 50 nM, 48 hours, filipin",Some cholesterol clearance
